The results in this text go back to ChEMBL document CHEMBL4715738, “In Vitro Antibacterial Activity of Curcumin-Polymyxin B Combinations against Multidrug-Resistant Bacteria Associated with Traumatic Wound Infections” (J Nat Prod, 2016).

SMILES strings stand for the structures. Calls of active or inactive are those of the source.

The subject of assay [1] is Enterococcus faecium. The assay can be described thus: Antibacterial activity against vancomycin-resistant Enterococcus faecium OEF42 assessed as reduction in bacterial growth incubated for 24 hrs in presence of curcumin. In kind it is functional.
For assay [2], the system named is Enterococcus faecium. Put plainly: Antibacterial activity against vancomycin-resistant Enterococcus faecium OEF65 assessed as reduction in bacterial growth incubated for 24 hrs in presence of curcumin. In kind it is functional.
Assay [3] has as its system Enterococcus faecalis. Put plainly: Antibacterial activity against […] Enterococcus faecalis ATCC 29212 assessed as reduction in bacterial growth incubated for 24 hrs in presence of curcumin. In kind it is functional.
Assay [4] relates to Acinetobacter baumannii. Put plainly: Antibacterial activity against Acinetobacter baumannii AB12 harboring OXA-23 assessed as reduction in bacterial growth incubated for 24 hrs in presence of curcumin. It counts as functional.
Assay [5] deals with Acinetobacter baumannii. The assay can be described thus: Antibacterial activity against Acinetobacter baumannii AB16 harboring OXA-23 clone 2 assessed as reduction in bacterial growth incubated for 24 hrs in presence of curcumin. In kind it is functional.
The test system of assay [6] is Pseudomonas aeruginosa. Put plainly: Antibacterial activity against Pseudomonas aeruginosa PAO1 assessed as reduction in bacterial growth incubated for 24 hrs in presence of curcumin. It counts as functional.
The subject of assay [7] is Stenotrophomonas maltophilia. The assay can be described thus: Antibacterial activity against Stenotrophomonas maltophilia SMB07 assessed as reduction in bacterial growth incubated for 24 hrs in presence of curcumin. It counts as functional.
In assay [8] the test system is Enterococcus faecalis. The assay can be described thus: Synergistic antibacterial activity against […] Enterococcus faecalis ATCC 29212 assessed as fractional inhibitory concentration index measured after 24 hrs in presence of curcumin by checkerboard assay. It counts as functional. In a few lines: (§1)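 FICI was derived from checkerboard MICs. Synergy was defined as FICI ≤ 0.5 and additive as FICI > 0.5−4.0. Where an MIC was not reached, the dilution above the maximum dose was used in the FICI calculation. Experiments were run in triplicate and reported as means.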

The test system of assay [9] is Staphylococcus aureus. The assay can be described thus: Synergistic antibacterial activity against vancomycin-intermediate resistant Staphylococcus aureus Mu50 assessed as fractional inhibitory concentration index measured after 24 hrs in presence of curcumin by checkerboard assay. It counts as functional. The gist of the method:
as §1

Assay [10] deals with Staphylococcus aureus. The assay can be described thus: Synergistic antibacterial activity against Staphylococcus aureus ATCC 25923 assessed as fractional inhibitory concentration index measured after 24 hrs in presence of curcumin by checkerboard assay. It counts as functional. The gist of the method: as §1
Assay [11] deals with Streptococcus pyogenes. The assay can be described thus: Synergistic antibacterial activity against Streptococcus pyogenes SPY1 assessed as fractional inhibitory concentration index measured after 24 hrs in presence of curcumin by checkerboard assay. It counts as functional. In a few lines:
(§2)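 FICI calculated from combination MICs; ≤0.5 taken as synergy and >0.5–4.0 as additive. Where an MIC was not reached, the dilution above the highest concentration tested was used in the calculation. Run in triplicate and reported as means.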

Assay [12] relates to Acinetobacter baumannii. The assay can be described thus: Synergistic antibacterial activity against Acinetobacter baumannii AB16 harboring OXA-23 clone 2 assessed as fractional inhibitory concentration index measured after 24 hrs in presence of curcumin by checkerboard assay. It counts as functional. The gist of the method:
as §1

The subject of assay [13] is Pseudomonas aeruginosa. Put plainly: Synergistic antibacterial activity against Pseudomonas aeruginosa PA14 assessed as fractional inhibitory concentration index measured after 24 hrs in presence of curcumin by checkerboard assay. In kind it is functional. In a few lines: as §2
In assay [14] the test system is Stenotrophomonas maltophilia. Put plainly: Synergistic antibacterial activity against Stenotrophomonas maltophilia SMS01 assessed as fractional inhibitory concentration index measured after 24 hrs in presence of curcumin by checkerboard assay. It counts as functional. The gist of the method: as §2
The test system of assay [15] is Stenotrophomonas maltophilia. Put plainly: Synergistic antibacterial activity against Stenotrophomonas maltophilia NCTC 10258 assessed as fractional inhibitory concentration index measured after 24 hrs in presence of curcumin by checkerboard assay. In kind it is functional. The gist of the method:
as §2

Assay [16] relates to Stenotrophomonas maltophilia. The assay can be described thus: Antibacterial activity against Stenotrophomonas maltophilia NCTC 10258 assessed as reduction in colony formation at MIC measured after 24 hrs by time kill assay. It counts as functional, organism-based. The gist of the method:
(§3)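 Time-kill in Mueller-Hinton 2 broth. Inoculum was a 1/1000 dilution of a 16 h overnight culture, about 10^6 CFU/mL, 10 mL per tube. Arms were each agent alone at ×1 MIC, or the combination at ×1 MIC plus ×0.5 MIC partner. Incubated at 37 °C with continuous agitation for 24 h. Samples taken at 0, 2, 4, 6 and 24 h, serially diluted and plated on IsoSensitest agar for CFU counts.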

For assay [17], the system named is Streptococcus pyogenes. Put plainly: Synergistic antibacterial activity against Streptococcus pyogenes SPY3 assessed as fractional inhibitory concentration index measured after 24 hrs in presence of curcumin by checkerboard assay.
Assay [18] deals with Enterococcus faecium. The assay can be described thus: Antibacterial activity against vancomycin-resistant Enterococcus faecium OEF65 assessed as reduction in bacterial growth incubated for 24 hrs in presence of polymyxin B. It counts as functional.
The subject of assay [19] is Staphylococcus aureus. The assay can be described thus: Antibacterial activity against vancomycin-intermediate resistant Staphylococcus aureus Mu50 assessed as reduction in bacterial growth incubated for 24 hrs in presence of polymyxin B. In kind it is functional.
The next assay has as its system Escherichia coli. The assay can be described thus: Antibacterial activity against Escherichia coli NCTC 12241 assessed as reduction in bacterial growth incubated for 24 hrs in presence of polymyxin B. It counts as functional.
For assay [20], the system named is Stenotrophomonas maltophilia. The assay can be described thus: Antibacterial activity against Stenotrophomonas maltophilia SMS01 assessed as reduction in bacterial growth incubated for 24 hrs in presence of polymyxin B. In kind it is functional.
Assay [21] has as its system Stenotrophomonas maltophilia. Put plainly: Antibacterial activity against Stenotrophomonas maltophilia SMB07 assessed as reduction in bacterial growth incubated for 24 hrs in presence of polymyxin B. It counts as functional.
The test system of assay [22] is Staphylococcus aureus. Put plainly: Bactericidal activity against methicillin-resistant Staphylococcus aureus NCTC 12493 assessed as log reduction in colony forming units at 0.5 fold MIC measured after 24 hrs in presence of polymyxin B at MIC by time kill assay. It counts as functional. In a few lines: (§4)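 Time-kill in 10 mL Mueller-Hinton 2 broth, 37 °C with continuous agitation, 24 h. Inoculum was a 1/1000 dilution of a 16 h overnight culture, about 10^6 CFU/mL. Single agents at 1× MIC; combination at 1× MIC polymyxin B plus 0.5× MIC curcumin. Samples at 0, 2, 4, 6 and 24 h were serially diluted and plated on IsoSensitest agar for CFU/mL.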

Assay [23] relates to Pseudomonas aeruginosa. Put plainly: Bactericidal activity against Pseudomonas aeruginosa ATCC 27853 assessed as bacterial cell death at 0.5 fold MIC measured after 4 to 6 hrs in presence of polymyxin B at MIC by time kill assay relative to control. In kind it is functional. The conditions noted are these: time 4-6 hrs. The gist of the method: as §4
Assay [24] concerns Staphylococcus aureus. Put plainly: Bactericidal activity against methicillin-resistant Staphylococcus aureus NCTC 12493 assessed as bacterial cell death at 0.5 fold MIC measured after 4 to 6 hrs hrs in presence of polymyxin B at MIC by time kill assay relative to control. In kind it is functional. The conditions noted are these: time 4-6 hrs. The gist of the method: as §4

The subject of assay [25] is Acinetobacter baumannii. The assay can be described thus: Antibacterial activity against Acinetobacter baumannii ATCC 19606 assessed as reduction in bacterial colony formation at 0.5 fold MIC measured after 24 hrs by time kill assay. It counts as functional, organism-based. Conditions: ATCC 19606 = CIP 70.34 = JCM 6841. In a few lines: as §3
The subject of assay [26] is Staphylococcus aureus. Put plainly: Antibacterial activity against methicillin-resistant Staphylococcus aureus NCTC 12493 assessed as reduction in bacterial colony formation at 0.5 fold MIC measured after 24 hrs by time kill assay. In kind it is functional, organism-based.
Assay [27] relates to Enterococcus faecium. The assay can be described thus: Potentiation of polymyxin B-induced antibacterial activity against vancomycin-resistant Enterococcus faecium OEF42 assessed as fold reduction in polymyxin B MIC measured after 24 hrs in presence of polymyxin B by checkerboard assay. It counts as functional.
Assay [28] concerns Streptococcus pyogenes. The assay can be described thus: Potentiation of polymyxin B-induced antibacterial activity against Streptococcus pyogenes SPY2 assessed as fold reduction in polymyxin B MIC measured after 24 hrs […] checkerboard assay. In kind it is functional. The gist of the method: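 Polymyxin B MIC measured alone and in combination with curcumin; fold reduction derived from the two MICs. Experiments run in triplicate and reported as mean values.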

Assay [29] has as its system Acinetobacter baumannii. Put plainly: Potentiation of polymyxin B-induced antibacterial activity against Acinetobacter baumannii NCTC 19606 assessed as fold reduction in polymyxin B MIC measured after 24 hrs in presence of polymyxin B by checkerboard assay. In kind it is functional.

On to `CC[C@H](C)CCCCC(=O)N[C@@H](CCN)C(=O)N[C@H](C(=O)N[C@@H](CCN)C(=O)N[C@H]1CCNC(=O)[C@H]([C@@H](C)O)NC(=O)[C@H](CCN)NC(=O)[C@H](CCN)NC(=O)[C@H](CC(C)C)NC(=O)[C@@H](Cc2ccccc2)NC(=O)[C@H](CCN)NC1=O)[C@@H](C)O.O=S(=O)(O)O`, for which the MIC with Enterococcus faecium [1] worked out at 3.1 µM; in the assay on Enterococcus faecium [2] it was 1.5 µM; in the assay with Enterococcus faecalis [3], 0.096 µM; in the assay with Acinetobacter baumannii [4] it was 0.024 µM; with Acinetobacter baumannii [5] it was 0.012 µM; with Pseudomonas aeruginosa [6], 0.012 µM. Moreover, the MIC in [7] stood at 0.0313 µM. Further, the “fractional inhibitory concentration index (FICI)” value in the assay with Enterococcus faecalis [8] is recorded as 0.251; in the assay with Staphylococcus aureus [9], 0.047; with Staphylococcus aureus [10], 0.156; with Streptococcus pyogenes [11], 0.094; in the assay on Acinetobacter baumannii [12], 0.068; in the assay with Pseudomonas aeruginosa [13], 0.023. Moreover, the “fractional inhibitory concentration index (FICI)” value in assay [14] came to 0.012; in assay [15], 0.012; in the assay with Streptococcus pyogenes [17] it was 0.5. Further, in assay [16], the outcome was inactive.

As to `COc1cc(/C=C/C(=O)CC(=O)/C=C/c2ccc(O)c(OC)c2)ccc1O` [CURCUMIN], the MIC in the assay with Enterococcus faecium [18] is 43 µM; with Staphylococcus aureus [19], 43 µM; with Escherichia coli, 43 µM; in assay [20], 22 µM; in assay [21], 22 µM. The Activity is given as above 3 log10CFU/ml with Staphylococcus aureus [22], 100% with Pseudomonas aeruginosa [23] and 100% with Staphylococcus aureus [24]. Further, the result in the assay with Acinetobacter baumannii [25] and in the assay on Staphylococcus aureus [26] was inactive. Further, the “fold change (FC)” value with Enterococcus faecium [27], with Streptococcus pyogenes [28] and in the assay with Acinetobacter baumannii [29] was 3 throughout.

For orientation: MIC means the least concentration at which growth counts as inhibited.
